Shown are actives, neighbours in structure and some others; about 1.8% of the full set was active somewhere.
DDE Tn7 FP inh = DD(E)-Tn7 binding inhibition, primary FP screen; P02675; FP displacement of FITC-Tn7 peptide from fibrin DD(E); 0% = median of compound wells per plate; inhibition, % at 8.3 µM; 370,000 tested, 0.13% active; AID 720508;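 active = inhibition above the mean of compounds falling within the control limits plus 3 SD of them, cut at about 14% in these data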
Target sequence (P02675 whole entry, looked up): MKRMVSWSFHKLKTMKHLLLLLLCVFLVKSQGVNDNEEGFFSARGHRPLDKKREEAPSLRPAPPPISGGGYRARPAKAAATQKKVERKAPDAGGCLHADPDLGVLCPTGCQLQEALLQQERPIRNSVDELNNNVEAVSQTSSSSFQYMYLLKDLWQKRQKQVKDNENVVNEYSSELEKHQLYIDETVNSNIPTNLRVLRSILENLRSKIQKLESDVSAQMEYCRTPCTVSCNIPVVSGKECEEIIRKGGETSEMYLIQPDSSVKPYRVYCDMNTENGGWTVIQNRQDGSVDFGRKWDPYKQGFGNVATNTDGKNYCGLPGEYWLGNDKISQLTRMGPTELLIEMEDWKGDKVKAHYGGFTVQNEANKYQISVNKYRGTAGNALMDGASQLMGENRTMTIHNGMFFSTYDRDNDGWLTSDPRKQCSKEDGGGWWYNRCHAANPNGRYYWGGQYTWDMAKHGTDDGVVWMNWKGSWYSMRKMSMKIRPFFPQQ
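Assay system: Fibrin-DD(E) protein isolated from polymerized human fibrin clots; read-out basis: percent inhibition; medium: Tris/NaCl/CaCl2 buffer, pH 7.8; signal: FP measurement; incubation: 10 min plus 3 h, room temperature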
HTRA1 inh = blocks human HTRA1 serine peptidase; 340,000 tested, 0.5% active; recombinant HTRA1, FP-rhodamine activity-based probe, fluorescence polarization; Q92743; inhibition, % at 5.96 µM; in the data active = inhibition above about 36%
mABHD4 FP = inhibits mouse alpha/beta hydrolase domain 4 | Q8VD66 | 370,000 tested, 0.54% active | inhibition, % at 8.92 µM | AID 720543 | purified mABHD4, FP-Rh probe fluorescence polarization;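 active = inhibition exceeding the mean over every tested compound plus 3 SD, cut at about 30% in these data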
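System: mouse ABHD4 enzyme, wild type / Medium: HEPES pH 7.0, NaCl, Pluronic buffer / Reagent: FP-Rh activity-based fluorescent probe / Control set: S159A mutant high control, sample median low control / Detection: fluorescence polarization with parallel and perpendicular emission, 525/598 nm / Schedule: 45 min + 60 min at 25 °C / Compound dosing: 8.92 µM, single dose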
Tn6 DDE FP = inhibitors of Tn6 peptide binding to human fibrin DD(E); Fibrin DD(E) TRITC-Tn6 fluorescence polarization displacement; inhibition, % at 8.3 µM; P02675; 370,000 tested, 0.21% active;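 active = inhibition above a per-campaign cutoff: mean of compounds within control limits plus 3 SD, cut at about 15% in these data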
TCR-CD3 inh = human TCR-CD3 binding inhibition. TAMRA-labeled TCR probe fluorescence, biochemical. inhibition, % at 9.4 µM. 360,000 tested, 0.37% active. AID 651800; in the data active = inhibition above about 19%;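 also: recombinant mutant TCR 2C K166C tagged with TAMRA read by polarization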
SIAE primary = blocks human sialic acid acetylesterase; Q9HAT2; SIAE FP-Rh probe binding, fluorescence polarization; inhibition, % at 9.66 µM; 370,000 tested, 0.69% active; AID 1053197;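 active = inhibition above a cutoff: mean of compounds within the control limits plus 3 SD of those, cut at about 17% in these data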
SIAE confirm = human SIAE inhibition, confirmation; shares compounds with SIAE primary; SIAE FP-Rh activity-based probe, fluorescence polarization; inhibition, % at 9.66 µM; 2,300 tested, 13% active; AID 1117263;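 active = mean inhibition of the replicates above the hit cutoff set in the primary screen, cut at about 17% in these data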;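 also: inhibitors lower polarization as more probe stays unbound to SIAE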
Each line names hits and unclear results; the compound was inactive in the other large screens (follow-up assays come after a bar, where shown).

Cc1ccccc1Cn1c2ccccc2c2cnn(CC(=O)NCc3ccccn3)c(=O)c21	SIAE primary 20 | SIAE confirm inactive
Cc1ccsc1C(=O)N1CC=C(c2ccccc2)CC1	none
COCCn1c(-c2ccc(C#N)cc2)nc2c1c(=O)[nH]c(=O)n2Cc1ccccc1	none
Cc1ccc(-c2nc(Nc3ccc(O)cc3)c3ccccc3n2)cc1	SIAE primary 17 | SIAE confirm inactive
COc1ccc(C2Nc3ccccc3C(=O)N2Cc2ccc(C)o2)cc1COc1c(C)cccc1C (configuration not stated)	none (no result: HTRA1 inh, TCR-CD3 inh)
O=[N+]([O-])c1ccc(/C=N/Nc2ccnc3cc(Cl)ccc23)o1	SIAE primary 20 | SIAE confirm inactive
COC(=O)Nc1ccc(S(=O)(=O)N2CCCC(C(=O)O)C2)cc1 (configuration not stated)	SIAE primary 19 | SIAE confirm inactive
Cc1ccc(-c2nc(Nc3cccc(O)c3)c3ccccc3n2)cc1	none
COc1ccc(OCCC(=O)Nc2ccc(S(N)(=O)=O)cc2)cc1	SIAE primary 18.4 | SIAE confirm inactive
CCN(CC)S(=O)(=O)c1cccc(C(=O)N/N=C/c2cccc(O)c2O)c1	SIAE primary 27 | SIAE confirm inactive
COc1cc(-c2nc3ccccn3c2/N=C/c2cc(OC)c(OC)c(OC)c2)ccc1O	SIAE primary 28 | SIAE confirm inactive
O=C1c2ccccc2C(Nc2ccc3c(c2)OCO3)N1Cc1ccco1 (configuration not stated)	SIAE primary 19 | SIAE confirm inactive
COc1ccc(-n2c(=S)[nH]c3cc(C(=O)Nc4cc(OC)c(OC)c(OC)c4)ccc3c2=O)c(OC)c1	SIAE primary 17 | SIAE confirm inactive
O=C(C1COc2ccccc2O1)N1CCN(c2ccc(C(F)(F)F)cn2)CC1 (configuration not stated)	none (no result: SIAE primary)
COc1ccccc1NC(=O)c1ccccc1Nc1ccccc1	none
O=C(Oc1ccc2ccc(=O)oc2c1)C1CCCCC1	SIAE primary 38 | SIAE confirm 34
Clc1ncc(CN2CCN(Cc3ccccc3)CC2)s1	SIAE primary 28 | SIAE confirm inactive
CCOC(=O)N1CCN(C(=O)C[C@@H]2C(=O)N3CCCC4=C3[C@@]2(C(=O)OCC)CCC4)CC1	none (no result: HTRA1 inh, TCR-CD3 inh)
COC(=O)[C@]12C[C@H](CC(=O)NCc3cccc(C(F)(F)F)c3)C(=O)N(Cc3ccco3)C1=C[C@H](C1CCCC1)O[C@@H]2C	none (no result: HTRA1 inh, TCR-CD3 inh)
CCN(CC)C(=O)c1cn(-c2cccc(OC)c2)c(=O)c2ccccc12	SIAE primary 20.6 | SIAE confirm inactive
C[C@H](O)[C@@H]1CN2CCc3c([nH]c4c(-c5ccccc5)cccc34)[C@@H]2C[C@@H]1N(C)C(=S)Nc1ccc(C#N)cc1	none (no result: HTRA1 inh, TCR-CD3 inh)
Cc1ccc(C(=O)OC(C)C(=O)Nc2ccc(S(N)(=O)=O)cc2)cc1S(=O)(=O)N1CCOCC1 (configuration not stated)	none
COc1ccc(C2=Nn3c(nnc3-c3ccccc3OC)SC2)cc1OCC1CC1	SIAE primary 29 | SIAE confirm 27
C/C(CC(=O)Nc1ccccn1)=N\NC(=O)c1ccc2ccccc2c1	none
CC(=O)CC[C@H]1CC[C@]2(CCCN(S(=O)(=O)C3CCCCC3)C2)O1	none (no result: HTRA1 inh, TCR-CD3 inh)
Cc1ccc(-c2nnc(SCC(=O)c3ccc(O)c(O)c3)n2-c2ccc(Cl)cc2)cc1	none (no result: HTRA1 inh, TCR-CD3 inh)
COc1ccc2oc(=O)c(C(=O)NCc3ccc(F)cc3)cc2c1	SIAE primary 62 | SIAE confirm inactive
COc1cc(C2C3=C(CC(C)(C)CC3=O)NC3=C2C(=O)c2ccccc23)ccc1O (configuration not stated)	none
O=C1c2ccccc2C(=O)N1Cc1ccco1	none
CCCCCCCCC(c1nc2ccccc2[nH]1)N1CCN=C1c1cc2ccccc2[nH]1 (configuration not stated)	SIAE primary 22 (no result: HTRA1 inh) | SIAE confirm 28
CCn1c(-c2ccccc2)csc1=Nc1ccc(O)cc1	SIAE primary 25 | SIAE confirm inactive
CCOC(=O)c1ccc(S(=O)(=O)NCC(c2ccc(N(C)C)cc2)c2c[nH]c3ccccc23)cc1 (configuration not stated)	SIAE primary 23.2 | SIAE confirm inactive
Cc1ccccc1C(=O)N1CCC(Oc2cccnc2)CC1	none (no result: HTRA1 inh, TCR-CD3 inh)
COc1ccc(CN2C(=O)[C@]3(NCCc4c3[nH]c3ccc(OC)cc43)c3cc(F)ccc32)cc1	none (no result: HTRA1 inh, TCR-CD3 inh)
CC(C)CN(C(=O)COC(=O)/C=C/c1cccs1)c1c(N)n(Cc2ccccc2)c(=O)[nH]c1=O	none
CSc1ccc(/C=C/C(=O)c2ccc(NC(=O)Cc3ccccc3)cc2)cc1	TCR-CD3 inh 51, SIAE primary 31 | SIAE confirm 45
CC(=O)c1ccc2c(c1)C1C=CCC1C(C(=O)O)N2 (configuration not stated)	mABHD4 FP 70.0, TCR-CD3 inh 49.2, SIAE primary 34.1 (no result: HTRA1 inh) | SIAE confirm inactive
Cn1cnc(S(=O)(=O)Nc2ccccc2C(=O)NCC2CC2)c1	SIAE primary 17 | SIAE confirm inactive
COc1ccc(C(=O)C2(C(=O)NCCO)CC(c3ccccn3)=NO2)cc1 (configuration not stated)	none (no result: HTRA1 inh, TCR-CD3 inh)
COc1ccc(-c2csc(CCN3N=C(C)CC3=O)n2)cc1	SIAE primary 38 | SIAE confirm inactive
O=C(c1cccc(Oc2ccccc2)c1)N1CCC(Oc2cccnc2)CC1	none (no result: HTRA1 inh, TCR-CD3 inh)
CCOC(=O)c1c(C)[nH]c(C)c1S(=O)(=O)N1CCN(c2ccc(F)cc2)CC1	SIAE primary 19 | SIAE confirm inactive
COc1cccc(/C=N/Nc2ncnc(Cl)c2N)c1O	none
COc1ccc(CNC(=O)COC(=O)C2CC2C)cc1OC (configuration not stated)	SIAE primary 24 | SIAE confirm inactive
Cc1ccc(/C=C2/SC(=S)N(CCCC(=O)Nc3ccc(O)cc3)C2=O)cc1	none
CC(C)c1ccc(NC(=O)/C(C#N)=C/c2ccncc2)cc1	SIAE primary 18 | SIAE confirm inactive
COc1cc(/C=C/C(=O)c2ccc(NS(=O)(=O)c3ccc(C)cc3)cc2)cc(OC)c1O	SIAE primary 78 | SIAE confirm inactive
CN(C)CC(=O)Nc1nc(-c2ccccc2)cs1	none
C=CCN1[C@@H](C)COc2cc(N3CCCC3)ccc2S1(=O)=O	none (no result: HTRA1 inh, TCR-CD3 inh)
CCCN(CCC)CC(O)Cn1cc(/C=C/C(=O)c2ccccc2)c2ccccc21 (configuration not stated)	SIAE primary 18 | SIAE confirm inactive
COc1ccccc1OCc1ccc(C(=O)N2CCOCC2)o1	SIAE primary 20.3 | SIAE confirm inactive
CC(=O)NC12CC3CC(C1)CC(C(=O)N1CCN(S(=O)(=O)c4ccccc4C#N)CC1)(C3)C2	SIAE primary 28 | SIAE confirm inactive
